# Hits are enriched below; roughly 9% of the tested compounds scored in any of these assays.
# D1 allo mod: allosteric modulators of human D1 dopamine receptor | P21728 | B-score at 10 µM | 58,000 compounds, 5.9% hits | HEK293 D1, CRE-luciferase, dopamine EC30 potentiation; actives deviate in either direction;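 active means luminescence count or its row- and column-corrected plate score outside the 99.7% band of the plate's sample wells, on either side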
# M1 ag: agonists of M1 muscarinic receptor. AID 626. 64,000 compounds, 3% hits. CHO-M1 cells, Fluo-4 calcium fluorescence, agonist mode; active compounds read high. B-score at 10 µM;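 active means fluorescence rise, raw or as B-score row- and column-corrected plate score, outside the 99.7% band of its plate's samples, either direction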
# Htt clearance: compounds clearing mutant huntingtin protein. HeLa Exon1htt(103Q)mCFP, aggregate imaging; zero = plate's median compound well. inhibition, % at 1.5 µM. 47,000 compounds, 0.42% hits;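 active means inhibition of aggregate fluorescence above about 70%, also judged a hit by eye on the cell image, limit read from the data, passing the limit was not always enough; inconclusive means no rule stated for this call; inactive means not judged a hit on image review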;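 further: cells exposed to compound for three days before fixation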
# AP complement: orthogonal test for alternative complement pathway inhibitors | Human serum alternative complement pathway, LPS-coated ELISA, C3 deposition; tested in compound mixtures | inhibition, % at 5 µM | 62,000 compounds, 0.08% hits | AID 1235;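 active means inhibition above 30% in each of the two pooled mixtures holding the compound, so the lower value exceeds 30%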
#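 Assay system: human serum alternative complement pathway, C3 deposition on LPS-coated wells; Dosing: 5 µM per compound in ten-compound mixtures; Detection: Anti-C3 ELISA, OD 450 nm; Buffer or medium: Mg2+-EGTA GVB++ buffer containing human serum at 1:15 dilution; Timing: 1 h at 37 °C; Replication: two different pools per compound.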
# M1 antag: blocks the rat M1 muscarinic receptor response to acetylcholine; CHO-M1 cells, Fluo-4 calcium, ACh EC80 antagonist mode; active compounds read low; B-score at 10 µM; 64,000 compounds, 3.4% hits; AID 628;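 active means calcium fluorescence response, raw or row-and-column corrected B-score, differing from the plate sample mean either way at a set confidence level, mostly lower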
# Target sequence (P08482 whole entry, looked up): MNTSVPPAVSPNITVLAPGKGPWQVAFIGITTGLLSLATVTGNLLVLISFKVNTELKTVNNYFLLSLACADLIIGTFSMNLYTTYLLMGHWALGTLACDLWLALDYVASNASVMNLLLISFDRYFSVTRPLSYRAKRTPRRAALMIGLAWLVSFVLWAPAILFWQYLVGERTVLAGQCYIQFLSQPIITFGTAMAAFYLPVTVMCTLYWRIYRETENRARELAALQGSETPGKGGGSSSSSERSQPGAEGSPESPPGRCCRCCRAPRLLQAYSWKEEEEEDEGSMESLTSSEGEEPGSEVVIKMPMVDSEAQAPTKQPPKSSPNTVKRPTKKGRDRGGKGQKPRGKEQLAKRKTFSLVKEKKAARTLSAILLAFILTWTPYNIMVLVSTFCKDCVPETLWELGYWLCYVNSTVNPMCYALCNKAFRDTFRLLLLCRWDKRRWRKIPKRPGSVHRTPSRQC
# M1 agonist conf: rat M1 muscarinic agonism, confirmation; shares compounds with M1 ag; CHO-M1 cells, Fluo-4 calcium fluorescence, agonist mode; actives lie on both sides; fluorescence change (max-min) at 10 µM; 1,700 compounds, 19% hits;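 active means fluorescence change differs from the solvent-only DMSO control mean at a set confidence level in both duplicate runs; inconclusive means differs from solvent-only control mean in just one of two runs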;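 further: an EC20 dose of acetylcholine follows compound addition during the same imaging run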
# M4 agonist ctr: counter-screen for M1 agonists: activity at rat M4 receptor | shares compounds with M1 ag | 1,700 compounds, 9% hits | CHO M4/Gqi5 cells, Fluo-4 calcium fluorescence, agonist mode; actives lie on both sides | fluorescence change (max-min) at 10 µM | AID 1741;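 active means fluorescence change differing from the plate's solvent-only control wells at 99.7% confidence in both duplicates, whether higher or lower; inconclusive means differs from solvent controls in only one of two duplicates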
# Numbers stand for hits; n = inactive; u = inconclusive; x = no result given.
SMILES,D1 allo mod,M1 ag,Htt clearance,AP complement,M1 antag,M1 agonist conf,M4 agonist ctr
COc1ccc(CCNc2nc(C)nc3c2oc2ccccc23)cc1OC,x,18,x,n,-2.3,n,u
O=C(Cc1ccccc1)Nc1cccc(-c2nc3ncccc3o2)c1,n,n,n,n,n,x,x
Cc1cc(NC(=O)CSc2cn(CCNC(=O)c3ccc(F)cc3)c3ccccc23)no1,n,4.2,n,n,n,n,n
O=C(c1cn(-c2ccccc2)nc1-c1ccc(Cl)s1)N1CCOCC1,n,7.7,n,n,n,n,n
Cc1cc2ncn(C3CC(=O)N(Cc4ccccc4)C3=O)c2cc1C (centres undefined),n,5.78,n,n,n,u,n
Cc1cc(NC(=O)CSc2nc(CC(C)(C)C)nc3c2c(=O)n(C)c(=O)n3C)no1,x,x,n,x,x,x,x
COC(=O)C1=C(C)OC(N)=C(C#N)C1c1cc(C)sc1C (centres undefined),x,x,n,x,x,x,x
N#Cc1sc2nc(-c3ccccc3)cc(-c3ccco3)c2c1N,n,15,n,n,n,n,n
Cc1cc(N2CCN(C(=O)OC(C)(C)C)CC2)n2ncnc2n1,n,n,n,x,n,x,x
Cc1ccnc(SCCn2c(N3CCN(c4ccccc4)CC3)nc3c2c(=O)[nH]c(=O)n3C)n1,-4.5,6.4,x,n,n,n,u
CCCN1CCN(CCCNC(=O)Cn2nc(-c3ccccc3)ccc2=O)CC1,n,n,n,n,n,x,x
Cc1cc(C(=O)CSc2nnc(-c3ccco3)o2)c(C)n1-c1ccc2c(c1)OCCO2,x,12.1,x,n,n,u,n
COc1ccc(S(=O)(=O)NC(CC(=O)NCc2ccco2)c2ccco2)cc1 (centres undefined),n,n,n,n,n,x,x
Cc1cc(=O)n(CC(C)O)c(O)c1C#N (centres undefined),n,n,n,x,n,x,x
CC(C)Cc1nc(C(N)=O)c2[nH]c(=O)n(-c3ccc(F)cc3)c2n1,n,n,x,n,n,x,x
Cn1c(SCC(=O)N2CCCCCC2)nc2c([nH]c3ccccc32)c1=O,n,n,n,n,n,x,x
c1ccc(CCN2CCN(c3ncnc4c3cnn4-c3ccccc3)CC2)cc1,n,n,n,n,n,x,x
C=CCOC(=O)C1=C(C)OC(N)=C(C#N)C1c1c(C)nn(-c2ccccc2)c1Cl (centres undefined),n,5.29,n,n,n,u,n
O=C(c1cc2ccccc2oc1=O)N(Cc1ccc2c(c1)OCO2)Cc1ccco1,x,5,n,n,n,n,u
COc1cccc(NC(=O)CSc2nnc(-c3cccc(OC(C)C)c3)n2N)c1,n,n,n,n,n,x,x
Cc1c(-c2cccs2)[n+](=O)c2c(n1[O-])CCCC2,n,n,x,x,n,x,x
CCCC1=C(C(=O)OCC)C(c2ccncc2)n2ncnc2N1 (centres undefined),x,x,n,x,x,x,x
CC1(C)CC(C#N)(N2CCOCC2)CCO1 (centres undefined),n,n,n,n,n,x,x
Cc1cccc(N2CCN(C(=O)CCn3c(=S)[nH]c4cc5c(cc4c3=O)OCO5)CC2C)c1 (centres undefined),n,2.5,n,n,n,n,n
CCC(=O)c1ccc(OCC(O)Cn2cnc3ccccc32)cc1 (centres undefined),x,n,x,n,n,x,x
SMILES,D1 allo mod,M1 ag,Htt clearance,AP complement,M1 antag,M1 agonist conf,M4 agonist ctr
O=C(NC1CCCC1)c1ccc2nc[nH]c2c1,n,n,n,n,n,x,x
CCOc1ccc(C2C=C(c3ccc(C)cc3)Nc3ncnn32)cc1 (centres undefined),n,5.5,x,n,n,129,u
OCCCc1nc2n(n1)C(c1ccccc1Cl)C=C(c1cccs1)N2 (centres undefined),n,33,x,n,n,206,197
COc1ccccc1-n1nc(C(=O)O)c2ccccc2c1=O,n,6.6,x,n,n,u,n
COc1[nH]c(/N=C/c2ccccc2)c(C#N)c1C#N,n,10,n,n,n,u,n
COc1cc(S(=O)(=O)N2CCN(C(=O)c3ccccc3F)CC2)c(OC)cc1NC(C)=O,n,n,x,n,n,x,x
c1ccc2c(c1)CCOC2CNCCCN1CCCCC1 (centres undefined),x,n,n,n,n,x,x
CCC(=O)Nc1sc2c(c1C#N)CC(C)(CC)OC2 (centres undefined),x,x,n,x,x,x,x
CCOC(=O)C1CCCN(Cc2cc(Br)c(OC)cc2OC)C1 (centres undefined),n,7.86,n,n,n,n,u
CCOC(=O)c1ccc(NC(=O)C2CC2)cc1,n,n,x,n,n,x,x
CCOc1ccc(C(C)=O)cc1CSc1nnc(-c2cccs2)n1CC1CCCO1 (centres undefined),n,n,n,n,n,x,x
Cc1ccc(-c2cnc(N)n2C)cc1C,n,n,x,n,n,x,x
CC(=O)c1ccc(NC(=O)Nc2ccc3c(c2)N(C)C(=O)CS3)cc1,x,x,n,x,x,x,x
CCC1Oc2ccc(C)cc2N(CC(=O)NCCN2CCCCCC2)C1=O (centres undefined),n,n,n,n,n,x,x
COc1ccc(NC(=O)Nc2ccc3c(c2)N(C)C(=O)CS3)cc1OC,n,3.1,x,n,n,u,n
CCOc1cc(C(=O)Nc2ccccc2N2CCN(S(C)(=O)=O)CC2)cc(OCC)c1OCC,n,1.82,n,n,n,n,n
Cc1cc(=O)oc2cc(OCc3ccc(S(=O)(=O)N4CCOCC4)cc3)ccc12,n,n,n,n,n,x,x
Cc1cc(C)n(-c2nncn2NC(=O)c2ccc(Cl)cc2O)n1,n,n,x,n,n,x,x
CC(C)OCCCNc1ncnc2c1[nH]c1ccccc12,n,3.2,n,n,-4.3,n,u
COc1cccc(-n2nnnc2SCC(=O)N2CCCc3ccccc32)c1,n,n,x,n,n,x,x
Cc1cc(C(=O)OCC(=O)Nc2ccc(F)cc2)c(C)o1,n,n,x,n,n,x,x
O=C(Nc1cccc(-c2nc3cccnc3s2)c1)c1ccco1,n,6,x,x,n,u,n
O=C(NCc1ccc2c(c1)OCO2)C1CCN(c2ccc(S(=O)(=O)N3CCCC3)cc2)CC1,x,2.6,x,n,n,n,n
CC(C)c1nnc(NC(=O)c2ccc(S(=O)(=O)N3CCOCC3)cc2)s1,n,-3.1,x,n,n,u,u
CCOC(=O)N1CCN(C(=O)c2nn(-c3cc(OC)cc(OC)c3)c(=O)c3ccccc23)CC1,n,6.4,x,n,n,n,u
O=C(NCc1ccco1)c1cccn2c(=O)c3sccc3nc12,4.98,2.9,n,n,-3.22,n,n
Cn1nc(C(F)(F)F)c(C#N)c1N1CCN(c2cccc(C(F)(F)F)c2)CC1,x,x,n,x,x,x,x
CCOC(=O)c1ccc(Nc2nnc(C(C)(C)C)c(=O)[nH]2)cc1,n,3.5,n,n,n,n,n
N#Cc1cccc(NC(=O)c2nc(-c3ccccc3)n(-c3ccccc3)n2)c1,n,3.51,n,n,n,n,n
CCC(Sc1nc(C)cc(=O)[nH]1)C(=O)Nc1nc2c(s1)CCCC2 (centres undefined),n,n,x,n,n,x,x

# Source: PubChem (several laboratories)
